# Measurements from different studies.
# Compare with care: the assays were run in different laboratories.
# MAP2K5: Dual specificity mitogen-activated protein kinase kinase 5 (MAP2K5, Homo sapiens, UniProt Q13163)
Compound,target,effect on,action,method,concentration,quantity,value
CO[C@H]1/C=C/O[C@@]2(C)Oc3c(C)c(O)c4c(O)c(c(/C=N/N5CCN(C6CCCC6)CC5)c(O)c4c3C2=O)NC(=O)/C(C)=C\C=C\[C@H](C)[C@H](O)[C@@H](C)[C@@H](O)[C@@H](C)[C@H](OC(C)=O)[C@@H]1C,"dppA (Mycobacterium tuberculosis, UniProt I6X811)",thermal stability,,,100 µM,ΔTm,> 1.5 °C
CN1CC[C@@]2(C)c3cc(OC(=O)Nc4ccccc4)ccc3N(C)[C@@H]12,"Muscarinic acetylcholine receptor M5 (CHRM5, Homo sapiens, UniProt P08912)",ligand displacement,,radioligand,10 µM,inhibition,6.5%
CCN(CC)CCCC[C@H](NC(=O)[C@H](CC(C)C)NC(=O)[C@H](C)NC(=O)[C@H](Cc1ccccc1)NC(=O)c1ccc(C(C)(C)C)cc1)C(=O)N[C@@H](CO)C(=O)OC,"Melanocortin receptor 4 (MC4R, Homo sapiens, UniProt P32245)",ligand displacement,,radioligand,10 µM,remaining binding,84%
Cc1nn(C)cc1-c1nc2c(N3CCN(Cc4ccc(Cl)cc4)CC3)c(Cl)cnc2[nH]1,MAP2K5,binding,,competition with immobilised ligand,1 µM,remaining binding,58%
Nc1ncc(-c2nc(N3CCOCC3)nc(N3CCOCC3)n2)c(C(F)F)n1,MAP2K5,binding,,competition with immobilised ligand,10 µM,remaining binding,39%
C#Cc1n[nH]c2c(-c3cn(C(C)c4ccccn4)c(=O)[nH]c3=O)cc(F)cc12 (centres unmarked),"Fibroblast growth factor receptor 1 (FGFR1, Homo sapiens, UniProt P11362)",enzyme activity,inhibitor,,1 µM,inhibition,3.8%
COc1ncccc1-c1cnn2ccc(N3CCN(C(=O)OC(C)C)CC3)nc12,"Peripheral plasma membrane protein CASK (CASK, Homo sapiens, UniProt O14936)",binding,,competition with immobilised ligand,1 µM,remaining binding,93%
Sc1ncnc2nc[nH]c12,"Replicase polyprotein 1a, main protease (Severe acute respiratory syndrome-related coronavirus, UniProt P0C6U8)",enzyme activity,inhibitor,,200 µM,remaining activity,49%
